{"source": "ChEMBL document CHEMBL3526081", "about": "(Drug Metab Dispos, 2011)", "key": {"[1]": {"experiment": "Drug metabolism in cynomolgus monkey liver microsomes assessed as 1alpha-hydroxylcinobufagin formation at 100 uM at 37 degC after 30 mins by UFLC-ESI-MS analysis in presence of NADPH-generating system", "format": "ADME, Macaca fascicularis", "conditions": "0.5 h", "how_it_was_run": "(§1)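 Liver microsomes (0.3 mg protein/ml) incubated with 100 µM substrate at 37°C for 30 min, in 100 mM potassium phosphate pH 7.4 with NADPH-generating system (1 mM NADP+, 10 mM glucose 6-phosphate, 1 unit/ml G6PDH, 4 mM MgCl2). Acetonitrile ≤1% final. Stopped with ice-cold acetonitrile and centrifuged. Metabolites identified by UFLC-ESI-MS and quantified by UFLC-DAD at 294 nm against authentic standard curves.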"}, "[2]": {"tested_on": "Liver microsome", "experiment": "Drug metabolism in human liver microsomes assessed as 1alpha-hydroxylcinobufagin formation at 100 uM at 37 degC after 30 mins by UFLC-ESI-MS analysis in presence of NADPH-generating system", "format": "ADME", "conditions": "0.5 h", "how_it_was_run": "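CB (100 µM; acetonitrile ≤1% final) was incubated with pooled HLM (0.3 mg/ml) plus NADPH-generating system (1 mM NADP+, 10 mM glucose 6-phosphate, 1 unit/ml G6PDH, 4 mM MgCl2) in pH 7.4 phosphate buffer at 37°C for 30 min. Products were identified by UFLC-ESI-MS and quantified by UFLC-DAD at 294 nm.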"}, "[3]": {"experiment": "Drug metabolism in Swiss-Hauschka (ICR) mouse liver microsomes assessed as 5beta-hydroxylcinobufagin formation at 100 uM at 37 degC after 30 mins by UFLC-ESI-MS analysis in presence of NADPH-generating system", "format": "ADME", "conditions": "0.5 h", "how_it_was_run": "as §1"}, "[4]": {"tested_on": "Liver microsome", "experiment": "Drug metabolism in human liver microsomes assessed as 5beta-hydroxylcinobufagin formation at 100 uM at 37 degC after 30 mins by UFLC-ESI-MS analysis in presence of 10 uM furafylline CYP1A2 inhibitor", "format": "ADME", "conditions": "0.5 h", "how_it_was_run": "(§2)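 Pooled human liver microsomes (10 donors, both sexes) in 100 mM potassium phosphate pH 7.4 were incubated with CB and a selective P450 inhibitor. Reaction was started with NADPH-generating system after 3 min preincubation at 37°C and stopped with ice-cold acetonitrile. Hydroxylated products were quantified by UFLC-DAD at 294 nm; three experiments in duplicate.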"}, "[5]": {"tested_on": "Liver microsome", "experiment": "Drug metabolism in human liver microsomes assessed as 5beta-hydroxylcinobufagin formation at 100 uM at 37 degC after 30 mins […] in presence of 2.5 uM 8-methoxypsoralen CYP2A6 inhibitor", "format": "ADME", "conditions": "0.5 h"}, "[6]": {"tested_on": "Liver microsome", "experiment": "Drug metabolism in human liver microsomes assessed as 5beta-hydroxylcinobufagin formation at 100 uM at 37 degC after 30 mins by UFLC-ESI-MS analysis in presence of 2 uM montelukast CYP2C8 inhibitor", "format": "ADME", "conditions": "0.5 h", "how_it_was_run": "as §2"}, "[7]": {"tested_on": "Liver microsome", "experiment": "Drug metabolism in human liver microsomes assessed as 1alpha-hydroxylcinobufagin formation at 100 uM at 37 degC after 30 mins by UFLC-ESI-MS analysis in presence of 10 uM quinidine CYP2D6 inhibitor", "format": "ADME", "conditions": "0.5 h", "how_it_was_run": "as §2"}, "[8]": {"tested_on": "Liver microsome", "experiment": "Drug metabolism in beagle dog liver microsomes assessed as 1alpha-hydroxylcinobufagin formation at 100 uM at 37 degC after 30 mins by UFLC-ESI-MS analysis", "format": "ADME, Canis lupus familiaris", "conditions": "0.5 h, read-out: Km(app)", "how_it_was_run": "as §1"}, "[9]": {"experiment": "Drug metabolism in Swiss-Hauschka (ICR) mouse liver microsomes assessed as 1alpha-hydroxylcinobufagin formation at 100 uM at 37 degC after 30 mins by UFLC-ESI-MS analysis", "format": "ADME", "conditions": "0.5 h, read-out: Km(app)", "how_it_was_run": "as §1"}, "[10]": {"experiment": "Ratio of Vmax/Km in cynomolgus monkey liver microsomes assessed as 1alpha-hydroxylcinobufagin formation at 100 uM […] by UFLC-ESI-MS analysis", "format": "ADME, Macaca fascicularis", "conditions": "0.5 h"}, "[11]": {"tested_on": "Liver microsome", "experiment": "Ratio of Vmax/Km in beagle dog liver microsomes assessed as 1alpha-hydroxylcinobufagin formation at 100 uM […] by UFLC-ESI-MS analysis", "format": "ADME, Canis lupus familiaris", "conditions": "0.5 h"}, "[12]": {"experiment": "Ratio of Vmax/Km in Colony-bred Chinese Bama minipig liver microsomes assessed as 1alpha-hydroxylcinobufagin formation at 100 uM […] by UFLC-ESI-MS analysis", "format": "ADME, Sus scrofa", "conditions": "pig, 0.5 h"}, "[13]": {"experiment": "Drug metabolism in Colony-bred Chinese Bama minipig liver microsomes assessed as 5beta-hydroxylcinobufaginn formation per mg of protein at 100 uM at 37 degC after 30 mins by UFLC-ESI-MS analysis", "format": "ADME, Sus scrofa", "conditions": "pig, 0.5 h", "how_it_was_run": "as §1"}, "[14]": {"tested_on": "Liver microsome", "experiment": "Drug metabolism in human liver microsomes assessed as 5beta-hydroxylcinobufaginn formation at 100 uM […] by UFLC-ESI-MS analysis", "format": "ADME", "conditions": "0.5 h, read-out: Km(app)"}, "[15]": {"experiment": "Drug metabolism in cynomolgus monkey liver microsomes assessed as 5beta-hydroxylcinobufaginn formation at 100 uM […] by UFLC-ESI-MS analysis", "format": "ADME, Macaca fascicularis", "conditions": "0.5 h, read-out: Km(app)"}, "[16]": {"tested_on": "Liver microsome", "experiment": "Ratio of Vmax/Km in human liver microsomes assessed as 5beta-hydroxylcinobufaginn formation at 100 uM at 37 degC […] by UFLC-ESI-MS analysis", "format": "ADME", "conditions": "0.5 h"}, "[17]": {"experiment": "Ratio of Vmax/Km in cynomolgus monkey liver microsomes assessed as 5beta-hydroxylcinobufaginn formation at 100 uM […] by UFLC-ESI-MS analysis", "format": "ADME, Macaca fascicularis", "conditions": "0.5 h"}, "[18]": {"experiment": "Drug metabolism in Colony-bred Chinese Bama minipig liver microsomes assessed as 1alpha-hydroxylcinobufagin formation at 100 uM at 37 degC after 30 mins by UFLC-ESI-MS analysis in presence of 1 uM ketoconazole CYP3A4 inhibitor", "format": "ADME, Sus scrofa", "conditions": "pig, 0.5 h", "how_it_was_run": "(§3)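 Chemical inhibition: selective P450 inhibitors (furafylline, sulfaphenazole, ketoconazole) added to liver microsome incubations in 100 mM potassium phosphate pH 7.4 with NADPH-generating system at 37°C. Hydroxylated metabolite formation quantified by UFLC at 294 nm against standards. Mean ± S.D. of three experiments in duplicate.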"}, "[19]": {"tested_on": "Liver microsome", "experiment": "Drug metabolism in beagle dog liver microsomes assessed as 1alpha-hydroxylcinobufagin formation per mg of protein at 100 uM at 37 degC after 30 mins by UFLC-ESI-MS analysis", "format": "ADME, Canis lupus familiaris", "conditions": "0.5 h", "how_it_was_run": "as §1"}, "[20]": {"experiment": "Drug metabolism in Swiss-Hauschka (ICR) mouse liver microsomes assessed as 1alpha-hydroxylcinobufagin formation per mg of protein at 100 uM at 37 degC after 30 mins by UFLC-ESI-MS analysis", "format": "ADME", "conditions": "0.5 h", "how_it_was_run": "as §1"}, "[21]": {"tested_on": "Liver microsome", "experiment": "Drug metabolism in human liver microsomes assessed as 5beta-hydroxylcinobufagin formation at 100 uM at 37 degC after 30 mins by UFLC-ESI-MS analysis in presence of 10 uM quinidine CYP2D6 inhibitor", "format": "ADME", "conditions": "0.5 h", "how_it_was_run": "as §2"}, "[22]": {"tested_on": "Liver microsome", "experiment": "Drug metabolism in human liver microsomes assessed as 1alpha-hydroxylcinobufagin formation at 100 uM at 37 degC after 30 mins by UFLC-ESI-MS analysis in presence of 50 uM clomethiazole CYP2E1 inhibitor", "format": "ADME", "conditions": "0.5 h", "how_it_was_run": "as §2"}, "[23]": {"tested_on": "Liver microsome", "experiment": "Drug metabolism in human liver microsomes assessed as 5beta-hydroxylcinobufagin formation at 100 uM at 37 degC after 30 mins […] in presence of 50 uM clomethiazole CYP2E1 inhibitor", "format": "ADME", "conditions": "0.5 h"}, "[24]": {"experiment": "Drug metabolism in Swiss-Hauschka (ICR) mouse liver microsomes assessed as 1alpha-hydroxylcinobufagin formation at 100 uM at 37 degC after 30 mins by UFLC-ESI-MS analysis in presence of 10 uM furafylline CYP1A2 inhibitor", "format": "ADME", "conditions": "0.5 h", "how_it_was_run": "as §3"}, "[25]": {"experiment": "Drug metabolism in cynomolgus monkey liver microsomes assessed as 1alpha-hydroxylcinobufagin formation at 100 uM at 37 degC after 30 mins by UFLC-ESI-MS analysis", "format": "ADME, Macaca fascicularis", "conditions": "0.5 h, read-out: Km(app)", "how_it_was_run": "as §1"}, "[26]": {"tested_on": "Liver microsome", "experiment": "Ratio of Vmax/Km in beagle dog liver microsomes assessed as 5beta-hydroxylcinobufaginn formation at 100 uM […] by UFLC-ESI-MS analysis", "format": "ADME, Canis lupus familiaris", "conditions": "0.5 h"}}, "data": [{"smiles": "CC(=O)O[C@H]1[C@H]2O[C@]23[C@@H]2CC[C@@H]4C[C@@H](O)CC[C@]4(C)[C@H]2CC[C@]3(C)[C@H]1c1ccc(=O)oc1", "note": "[CINOBUFAGIN]", "values": [{"measurement": "Drug metabolism", "setting": "[1]", "result": "metabolite_detected"}, {"measurement": "Drug metabolism", "setting": "[2]", "result": "metabolite_detected"}, {"measurement": "Drug metabolism", "setting": "[3]", "result": "metabolite_detected"}, {"measurement": "Drug metabolism", "setting": "[4]", "result": "metabolite_detected"}, {"measurement": "Drug metabolism", "setting": "[5]", "result": "metabolite_detected"}, {"measurement": "Drug metabolism", "setting": "[6]", "result": "metabolite_detected"}, {"measurement": "Drug metabolism", "setting": "[7]", "result": "metabolite_detected"}, {"measurement": "Km", "setting": "[8]", "result": 3.3, "unit": "µM"}, {"measurement": "Km", "setting": "[9]", "result": 14.1, "unit": "µM"}, {"measurement": "Vmax/Km", "setting": "[10]", "result": 62, "unit": "µL/min/mg"}, {"measurement": "Vmax/Km", "setting": "[11]", "result": 387.9, "unit": "µL/min/mg"}, {"measurement": "Vmax/Km", "setting": "[12]", "result": 14.5, "unit": "µL/min/mg"}, {"measurement": "Vmax", "setting": "[13]", "result": 0.65, "unit": "nmol/min/mg"}, {"measurement": "Km", "setting": "[14]", "result": 20.4, "unit": "µM"}, {"measurement": "Km", "setting": "[15]", "result": 8.5, "unit": "µM"}, {"measurement": "Vmax/Km", "setting": "[16]", "result": 57.4, "unit": "µL/min/mg"}, {"measurement": "Vmax/Km", "setting": "[17]", "result": 216.5, "unit": "µL/min/mg"}, {"measurement": "Drug metabolism", "setting": "[18]", "result": "metabolite_not_detected"}, {"measurement": "Vmax", "setting": "[19]", "result": 1.28, "unit": "nmol/min/mg"}, {"measurement": "Vmax", "setting": "[20]", "result": 8.39, "unit": "nmol/min/mg"}, {"measurement": "Drug metabolism", "setting": "[21]", "result": "metabolite_detected"}, {"measurement": "Drug metabolism", "setting": "[22]", "result": "metabolite_detected"}, {"measurement": "Drug metabolism", "setting": "[23]", "result": "metabolite_detected"}, {"measurement": "Drug metabolism", "setting": "[24]", "result": "metabolite_detected"}, {"measurement": "Km", "setting": "[25]", "result": 34.2, "unit": "µM"}, {"measurement": "Vmax/Km", "setting": "[26]", "result": 129.4, "unit": "µL/min/mg"}]}]}
